Structures can show the parent of a compound that is named as a salt.
Assays:
[1] = Screening solubility of sorafenib in oils, surfactants and cosolvents; assay type: physicochemical; conditions: 37 °C, thermodynamic from solid
[2] = tested on: Caco-2 cells monolayer; assay: In vitro transport across the Caco-2 cells monolayer; assay type: in vitro ADME; conditions: 80 μg/mL equivalent drug, up to 240 min
Summary of the method: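 Caco-2 cells in RPMI with 10% FBS and 1% penicillin/streptomycin (37 °C, 5% CO2) seeded at 10 × 10⁴ cells/insert on Geltrex-coated 0.3 μm polycarbonate inserts, fed every 2 days for 21 days. Only monolayers with TEER > 300 Ω·cm² were used. Test compound was dispersed in medium and applied apically. Basolateral samples at 30–240 min were replaced with warm medium. Three inserts per time point; HPLC.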

- solubility at 24 h ([1]; capmul MCM (oil), oil or lipid): 5160 ± 800 µg/mL
- solubility at 24 h ([1]; captex 355 (oil), oil or lipid): 42.8 ± 7.6 µg/mL
- solubility at 24 h ([1]; carpyol 90 (oil), oil or lipid): 279 ± 6.5 µg/mL
- solubility at 24 h ([1]; corn oil, oil or lipid): 53 ± 13.7 µg/mL
- solubility at 24 h ([1]; ethanol (cosolvent), organic solvent or mixture): 5800 ± 800 µg/mL
- solubility at 24 h ([1]; isopropyl myristate (oil), oil or lipid): 37.9 ± 7.2 µg/mL
- solubility at 24 h ([1]; labrafil M 1944 CS (oil), oil or lipid): 350 ± 50 µg/mL
- solubility at 24 h ([1]; labrafil M 2125 CS (oil), oil or lipid): 279 ± 44.9 µg/mL
- solubility at 24 h ([1]; lauroglycol (oil), oil or lipid): 298 ± 184 µg/mL
- solubility at 24 h ([1]; mineral oil, oil or lipid): 47.6 ± 25.2 µg/mL
- solubility at 24 h ([1]; olive oil, oil or lipid): 35 ± 0.6 µg/mL
- solubility at 24 h ([1]; peceol (oil), oil or lipid): 900 ± 500 µg/mL
- solubility at 24 h ([1]; soybean oil, oil or lipid): 64 ± 49.3 µg/mL
- solubility at 24 h ([1]; triacetin (oil), oil or lipid): 113 ± 62.5 µg/mL
- Penetration of sorafenib across the monolayer, apical to basolateral [2]: absolutely no penetration
SMILES: CNC(=O)c1cc(Oc2ccc(NC(=O)Nc3ccc(Cl)c(C(F)(F)F)c3)cc2)ccn1 [sorafenib, Sorafenib tosylate]

Reference: publication PMC10139733 (Journal of drug delivery science and technology, 2023)
